Consider 17 compounds from ChEMBL document CHEMBL1138023, “Macrocyclic ketone analogues of halichondrin B” (Bioorg Med Chem Lett, 2004).

Assay [1] relates to U-937. Kind of assay: In vitro inhibitory concentration required to inhibit the growth of U937 cells was determined at 10 hr by mitotic block reversibility assay. The format is functional. The note with it: Homo sapiens, U-937, 10 h. The method, boiled down:
(§1)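 Human histiocytic lymphoma U937 cells, read by flow cytometry. Scores whether a complete mitotic block is maintained 10 h after drug washout.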

A further assay concerns DLD-1. Kind of assay: In vitro inhibitory concentration required to inhibit the growth of DLD-1 cells under continuous exposure conditions for 3-4 days. The settings on record: Homo sapiens. Format: functional, cell-based. The method, boiled down:
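Human colon cancer DLD-1 cells grown under continuous drug exposure for 3–4 days. Growth inhibition measured and IC50 reported ± SEM, n = number of experiments.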

The test system of assay [2] is U-937. Kind of assay: In vitro inhibitory concentration required to inhibit the growth of U937 cells was determined at 0 hr by mitotic block reversibility assay. Format: functional. The note with it: Homo sapiens, U-937, 0 h.
The test system of a further assay is P388. Kind of assay: Fold resistance calculated as the inhibition concentration ratio between retrovirally transformed murine P388/VMDRC.04 and parental P388 cells. Format: functional. The method in brief: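 Readout of P-glycoprotein (PgP) susceptibility: IC50 in the retrovirally transformed P388/VMDRC.04 line divided by IC50 in parental P388 cells, giving fold resistance.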

A short description of assay [3]: In vitro reversibility ratio in U937 cells. The format is functional, U-937. The method in brief:
as §1

By IC99 is commonly meant the concentration at which the effect reaches the 99% level. A lower IC99 goes with greater potency. The IC50 is the concentration needed to halve the response being measured. The low end stands for higher potency, the high end for lower potency. On to `C=C1C[C@@H]2CC[C@@]34C[C@@H]5O[C@@H]6C(O[C@H]7CC[C@H](CC(=O)C[C@@H]8[C@@H](OC)[C@@H](C[C@H](O)CNC(=O)C(=O)c9ccccc9)O[C@H]8C[C@H]8O[C@@H](CC[C@@H]1O2)C[C@@H](C)C8=C)O[C@@H]7[C@@H]6O3)[C@H]5O4`, for which the IC99 with U-937 [1] amounted to 0.01 µM; with U-937 [2], 0.003 µM. Besides, the IC50 with DLD-1 worked out at 0.87 nM. The FR with P388 is recorded as 3.6. For the same compound, the Reversibility ratio in assay [3] was 3.

Consider `C=C1C[C@@H]2CC[C@@]34C[C@@H]5O[C@@H]6C(O[C@H]7CC[C@H](CC(=O)C[C@@H]8[C@@H](OC)[C@@H](C[C@H](O)CSc9ccc(OC)cc9)O[C@H]8C[C@H]8O[C@@H](CC[C@@H]1O2)C[C@@H](C)C8=C)O[C@@H]7[C@@H]6O3)[C@H]5O4`, for which the concentration for an effect of 99% (IC99) came out at 0.03 µM in the assay with U-937 [1] and 0.003 µM in the assay with U-937 [2]. In the assay on DLD-1, half-maximal inhibition (IC50) was put at 0.71 nM. The FR with P388 is given as 1.7. Besides, in assay [3], the Reversibility ratio is listed as 10.

For `C=C1C[C@@H]2CC[C@@]34C[C@@H]5O[C@@H]6C(O[C@H]7CC[C@H](CC(=O)O[C@@H]8[C@@H](C)[C@@H]9O[C@@H]%10C[C@]%11(C[C@@H]%12O[C@]%13(C[C@H](C)[C@@H]%14O[C@H]([C@@H](O)C[C@@H](O)CO)C[C@@H]%14O%13)C[C@H](C)[C@@H]%12O%11)O[C@@H]%10C[C@@H]9O[C@H]8C[C@H]8O[C@@H](CC[C@@H]1O2)C[C@@H](C)C8=C)O[C@@H]7[C@@H]6O3)[C@H]5O4`, the IC99 in the assay with U-937 [1] turned out to be 0.025 µM; in the assay on U-937 [2] it was 0.008 µM. For the same compound, half-maximal inhibition in the assay on DLD-1 (IC50) was put at 0.74 nM. Further, the FR with P388 is 2.8. Besides, in assay [3], the Reversibility ratio is listed as 3.

For `C=C1C[C@@H]2CC[C@@]34C[C@@H]5O[C@@H]6C(O[C@H]7CC[C@H](CC(=O)C[C@@H]8[C@@H](OC)[C@@H](C[C@H](O)CNC(=O)c9ccc(Cl)cc9)O[C@H]8C[C@H]8O[C@@H](CC[C@@H]1O2)C[C@@H](C)C8=C)O[C@@H]7[C@@H]6O3)[C@H]5O4`, the results for the IC99 in the assay with U-937 [1] and with U-937 [2] were 0.02 µM and 0.003 µM, respectively. The compound also came in with an IC50 in the assay on DLD-1 of 0.69 nM. In the assay with P388, the FR is given as 5.9. Moreover, the Reversibility ratio in assay [3] is listed as 7.

For the compound `C=C1C[C@@H]2CC[C@@]34C[C@@H]5O[C@@H]6C(O[C@H]7CC[C@H](CC(=O)C[C@@H]8[C@@H](OC)[C@@H](C[C@H](O)CSc9ccc(Cl)cc9)O[C@H]8C[C@H]8O[C@@H](CC[C@@H]1O2)C[C@@H](C)C8=C)O[C@@H]7[C@@H]6O3)[C@H]5O4`, the IC99 with U-937 [1] was found to be 0.2 µM; in the assay with U-937 [2] it was 0.01 µM. The same compound returned an IC50 in the assay with DLD-1 of 1.2 nM. Moreover, the FR in the assay with P388 is 2. In addition, the Reversibility ratio in assay [3] was found to be 20.

Take `C=C1C[C@@H]2CC[C@@]34C[C@@H]5O[C@@H]6C(O[C@H]7CC[C@H](CC(=O)C[C@@H]8[C@@H](OC)[C@@H](C[C@H](O)COC(=O)Nc9ccc(OC)cc9)O[C@H]8C[C@H]8O[C@@H](CC[C@@H]1O2)C[C@@H](C)C8=C)O[C@@H]7[C@@H]6O3)[C@H]5O4`: the values for the IC99 in the assay with U-937 [1] and in the assay on U-937 [2] were 0.03 µM and 0.003 µM, respectively. The IC50 in the assay on DLD-1 worked out at 0.86 nM. The FR with P388 was 5.8. Also, the Reversibility ratio in assay [3] is listed as 10.

In the case of `C=C1C[C@@H]2CC[C@@]34C[C@@H]5O[C@@H]6C(O[C@H]7CC[C@H](CC(=O)C[C@@H]8[C@@H](OC)[C@@H](C[C@H](O)CNC(=O)c9cc(OC)c(OC)c(OC)c9)O[C@H]8C[C@H]8O[C@@H](CC[C@@H]1O2)C[C@@H](C)C8=C)O[C@@H]7[C@@H]6O3)[C@H]5O4`, the IC99 in the assay with U-937 [1] is 0.01 µM; in the assay on U-937 [2], 0.002 µM. Besides, in the assay with DLD-1, it took 0.72 nM to reach half-maximal inhibition (IC50). Also, in the assay with P388, the FR is 20. The Reversibility ratio in assay [3] was 5.

In the case of `C=C1C[C@@H]2CC[C@@]34C[C@@H]5O[C@@H]6C(O[C@H]7CC[C@H](CC(=O)C[C@@H]8[C@@H](OC)[C@@H](C[C@H](O)CN9CCOCC9)O[C@H]8C[C@H]8O[C@@H](CC[C@@H]1O2)C[C@@H](C)C8=C)O[C@@H]7[C@@H]6O3)[C@H]5O4`, the results for the IC99 in the assay on U-937 [1] and in the assay on U-937 [2] were 0.02 µM and 0.003 µM, respectively. In addition, the 50% inhibitory concentration (IC50) in the assay on DLD-1 was 0.43 nM. Further, the FR in the assay on P388 is listed as 4.7. Also, the Reversibility ratio in assay [3] is 7.

As for `C=C1C[C@@H]2CC[C@@]34C[C@@H]5O[C@@H]6C(O[C@H]7CC[C@H](CC(=O)C[C@@H]8[C@@H](OC)[C@@H](C[C@H](O)COS(=O)(=O)c9ccc(C)cc9)O[C@H]8C[C@H]8O[C@@H](CC[C@@H]1O2)C[C@@H](C)C8=C)O[C@@H]7[C@@H]6O3)[C@H]5O4`, the IC99 in the assay with U-937 [1] came out at 0.03 µM; in the assay with U-937 [2] it was 0.007 µM. Moreover, in the assay with DLD-1, it took 2 nM to reach half-maximal inhibition (IC50). For the same compound, the FR in the assay on P388 is recorded as 2.4. Moreover, the Reversibility ratio in assay [3] is listed as 4.

In the case of `C=C1C[C@@H]2CC[C@@]34C[C@@H]5O[C@@H]6C(O[C@H]7CC[C@H](CC(=O)C[C@@H]8[C@@H](OC)[C@@H](C[C@H](O)CNC)O[C@H]8C[C@H]8O[C@@H](CC[C@@H]1O2)C[C@@H](C)C8=C)O[C@@H]7[C@@H]6O3)[C@H]5O4`, the IC99 with U-937 [1] and with U-937 [2] was 0.01 µM in each case. In the assay with DLD-1, this compound returned an IC50 of 3.3 nM. In addition, the FR in the assay on P388 is 7. Besides, the Reversibility ratio in assay [3] is reported as 1.

`C=C1C[C@@H]2CC[C@@]34C[C@@H]5O[C@@H]6C(O[C@H]7CC[C@H](CC(=O)C[C@@H]8[C@@H](OC)[C@@H](C[C@H](O)COC(=O)Nc9ccccc9)O[C@H]8C[C@H]8O[C@@H](CC[C@@H]1O2)C[C@@H](C)C8=C)O[C@@H]7[C@@H]6O3)[C@H]5O4`: the IC99 was determined as 0.065 µM with U-937 [1] and 0.003 µM in the assay with U-937 [2]. In the assay with DLD-1, this compound gave an IC50 of 1 nM. Further, in the assay with P388, the FR is reported as 5.7. Moreover, the Reversibility ratio in assay [3] is given as 22.

With `C=C1C[C@@H]2CC[C@@]34C[C@@H]5O[C@@H]6C(O[C@H]7CC[C@H](CC(=O)C[C@@H]8[C@@H](OC)[C@@H](C[C@@H](O)CO)O[C@H]8C[C@H]8O[C@@H](CC[C@@H]1O2)C[C@@H](C)C8=C)O[C@@H]7[C@@H]6O3)[C@H]5O4`, the IC99 with U-937 [1] is 0.1 µM; with U-937 [2] it was 0.003 µM. In the assay on DLD-1, this compound returned an IC50 of 1.9 nM. Also, in the assay with P388, the FR is on record as 13. Further, in assay [3], the Reversibility ratio turned out to be 33.

Regarding `C=C1C[C@@H]2CC[C@@]34C[C@@H]5O[C@@H]6C(O[C@H]7CC[C@H](CC(=O)C[C@@H]8[C@@H](OC)[C@@H](C[C@H](O)CO)O[C@H]8C[C@H]8O[C@@H](CC[C@@H]1O2)C[C@@H](C)C8=C)O[C@@H]7[C@@H]6O3)[C@H]5O4`, the IC99 in the assay with U-937 [1] was 0.038 µM; in the assay on U-937 [2], 0.003 µM. The compound further gave an IC50 in the assay on DLD-1 of 1 nM. Besides, the FR in the assay on P388 is reported as 9.7. Further, the Reversibility ratio in assay [3] is recorded as 13.

Consider `C=C1C[C@@H]2CC[C@@]34C[C@@H]5O[C@@H]6C(O[C@H]7CC[C@H](CC(=O)C[C@@H]8[C@@H](OC)[C@@H](C[C@H](O)CS(=O)(=O)c9ccc(Cl)cc9)O[C@H]8C[C@H]8O[C@@H](CC[C@@H]1O2)C[C@@H](C)C8=C)O[C@@H]7[C@@H]6O3)[C@H]5O4`, for which the values for the concentration for an effect of 99% (IC99) in the assay with U-937 [1] and in the assay with U-937 [2] were 0.03 µM and 0.003 µM, respectively. This compound registered an IC50 in the assay on DLD-1 of 0.66 nM. Also, the FR with P388 is 3.2. Further, the Reversibility ratio in assay [3] worked out at 10.

In the case of `C=C1C[C@@H]2CC[C@@]34C[C@@H]5O[C@@H]6C(O[C@H]7CC[C@H](CC(=O)O[C@@H]8[C@@H](OC)[C@@H](C[C@H](O)CO)O[C@H]8C[C@H]8O[C@@H](CC[C@@H]1O2)C[C@@H](C)C8=C)O[C@@H]7[C@@H]6O3)[C@H]5O4`, in the assay on U-937 [2], the 99% effect level (IC99) was put at 0.002 µM. In addition, the Reversibility ratio in assay [3] was 8.

Regarding `C=C1C[C@@H]2CC[C@@]34C[C@@H]5O[C@@H]6C(O[C@H]7CC[C@H](CC(=O)O[C@@H]8[C@@H](OC)[C@H](O)[C@H](CCO)O[C@H]8C[C@H]8O[C@@H](CC[C@@H]1O2)C[C@@H](C)C8=C)O[C@@H]7[C@@H]6O3)[C@H]5O4`, the 99% effect level in the assay with U-937 [2] (IC99) was put at 0.01 µM. Further, in assay [3], the Reversibility ratio came to 30.

`C=C1C[C@@H]2CC[C@@]34C[C@@H]5O[C@@H]6C(O[C@H]7CC[C@H](CC(=O)O[C@@H]8[C@@H](C)[C@@H]9O[C@H](CO)[C@@H](O)C[C@@H]9O[C@H]8C[C@H]8O[C@@H](CC[C@@H]1O2)C[C@@H](C)C8=C)O[C@@H]7[C@@H]6O3)[C@H]5O4` displayed an IC99 with U-937 [2] of 0.009 µM. Besides, the Reversibility ratio in assay [3] came to 24.
